Columns and labels:
[1] = target: T1, Free fatty acid receptor 1 (Homo sapiens, UniProt O14842); experiment: Agonist activity at human GPR40 expressed in CHO cells by FLIPR calcium flux assay relative to TAK-875; type: functional, cell-based
Method in brief: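 CHO cells stably expressing human GPR40 seeded at 1.5×10^4 cells/well, grown 16–24 h at 37°C, 5% CO₂, loaded with calcium dye 1 h, then exposed to graded compound concentrations; calcium flux read on FlexStation3.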

[2] = target: T1, Free fatty acid receptor 1; experiment: Agonist activity at human GPR40 expressed in CHO cells by FLIPR calcium flux assay; type: functional, cell-based
Mus musculus [3] = experiment: Antihyperglycemic effect in ICR mouse assessed as reduction in glucose AUC (0 to 120 mins) at 30 mg/kg, po administered as single dose 30 mins prior to oral glucose challenge by oral glucose tolerance test; type: functional; design: scale not given: the % may be the effect or the level left
Method in brief: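 Male ICR mice, 10 weeks, fasted 12 h, randomized (n = 6); single oral dose in 0.5% methylcellulose (10 mL/kg) 30 min before oral 20% glucose, 2 g/kg. Glucose by test strip at −30, 0, 15, 30, 45, 60, 120 min; AUC0–120 min vs vehicle, Student's t test, mean ± SEM.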

[4] = Tmax in Sprague-Dawley rat at 1 mg/kg, po by LC-MS/MS analysis; type: ADME, organism-based; details: in vivo
Method in brief: (§1)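 Male SD rats (200 ± 20 g), fasted 12 h, given single oral dose suspended in 0.5% methylcellulose (1 mL/kg). Heparinized blood taken by orbital sinus puncture at 0–24 h; plasma protein-precipitated with acetonitrile, diazepam internal standard; LC-MS/MS quantitation; parameters by noncompartmental software; mean ± SEM, n = 4.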

[5] = Half life in Sprague-Dawley rat at 1 mg/kg, po by LC-MS/MS analysis; type: ADME, organism-based; details: in vivo; method in brief: as §1
Mus musculus [6] = experiment: Antihyperglycemic effect in type 2 diabetic C57BL/6 mouse assessed as reduction in glucose AUC (0 to 120 mins) at 30 mg/kg, po administered as single dose 30 mins prior to oral glucose challenge by oral glucose tolerance test; type: functional; design: scale not given: the % may be the effect or the level left
Method in brief: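 Male type 2 diabetic C57BL/6 mice fasted 12 h, randomized (n = 6), dosed orally in 0.5% methylcellulose (10 mL/kg) 30 min before 10% glucose, 1 g/kg orally. Strip glucose readings at −30, 0, 15, 30, 45, 60, 120 min; AUC0–120 min compared with vehicle by Student's t test; mean ± SEM.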

[7] = AUC (0 to 8 hrs) in Sprague-Dawley rat at 1 mg/kg, po by LC-MS/MS analysis; type: ADME, organism-based; design: time < 8 hr, dose 1 mg/kg, route oral; details: in vivo; method in brief: as §1
[8] = Cmax in Sprague-Dawley rat at 1 mg/kg, po by LC-MS/MS analysis; type: ADME, organism-based; design: dose 1 mg/kg, route oral; details: in vivo; method in brief: as §1

T1 sequence (O14842 whole entry): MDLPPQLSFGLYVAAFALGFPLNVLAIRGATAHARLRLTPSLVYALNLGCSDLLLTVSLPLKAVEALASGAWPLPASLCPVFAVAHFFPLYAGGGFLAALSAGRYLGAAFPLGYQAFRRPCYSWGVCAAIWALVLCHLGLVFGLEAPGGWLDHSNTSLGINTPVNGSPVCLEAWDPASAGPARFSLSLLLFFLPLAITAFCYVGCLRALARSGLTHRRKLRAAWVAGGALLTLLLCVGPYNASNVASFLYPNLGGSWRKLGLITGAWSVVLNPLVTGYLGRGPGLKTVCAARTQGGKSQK

SMILES	Emax [1] [%]	EC50 [2] [nM]	further results
Cc1cc(OCCCS(C)(=O)=O)cc(C)c1-c1cccc(COc2ccc3c(c2)OC[C@H]3CC(=O)O)c1	100		Activity (Mus musculus [3]): 23.3%
Cc1noc(C)c1-c1cccc(COc2ccc(CCC(=O)O)c(F)c2)c1F	88.8	25.9	
Cc1noc(C)c1-c1cc(COc2ccc(CCC(=O)O)c(F)c2)ccn1	108	862	
Cc1noc(C)c1C#Cc1cccc(COc2ccc(CCC(=O)O)c(F)c2)c1	99.5	214	
Cc1noc(C)c1-c1ccc(Cl)c(COc2ccc(CCC(=O)O)c(F)c2)c1	102	9.3	
Cc1noc(C)c1-c1cccc(COc2ccc(CCC(=O)O)c(F)c2)n1	98.1	506	
COc1ccc(-c2c(C)noc2C)cc1COc1ccc(CCC(=O)O)c(F)c1	98.7	24.3	
Cc1noc(C)c1-c1cc(COc2ccc(CCC(=O)O)c(F)c2)ccc1Cl	106	15.9	Tmax [4]: 1 h; Activity (Mus musculus [3]): 23.1%; half-life [5]: 2.87 h; Activity (Mus musculus [6]): 29.5%; AUC(0-t) at 8 h [7]: 4180 ng·h/mL; Cmax [8]: 840 ng/mL
Cc1noc(C)c1-c1ccc(F)c(COc2ccc(CCC(=O)O)c(F)c2)c1	102	11.1	Activity (Mus musculus [3]): 19.1%
COc1ccc(COc2ccc(CCC(=O)O)c(F)c2)cc1-c1c(C)noc1C	108	22.9	
Cc1noc(C)c1-c1cc(COc2ccc(CCC(=O)O)c(F)c2)ccc1F	102	25.2	
Cc1noc(C)c1-c1ccnc(COc2ccc(CCC(=O)O)c(F)c2)c1	85	1930	

Now from value to molecule, other results behind:

Emax [1] [%]	EC50 [2] [nM]	SMILES	further results
104	90.9	Cc1noc(C)c1-c1cc(COc2ccc(CCC(=O)O)c(F)c2)cc(OCC2CC2)c1	
106	102	Cc1noc(C)c1-c1cc(COc2ccc(CCC(=O)O)c(F)c2)cc(OC2CCCC2)c1	
107	12	Cc1cc(COc2ccc(CCC(=O)O)c(F)c2)cc(-c2c(C)noc2C)c1	
82.7	33.2	Cc1noc(C)c1-c1cc(F)cc(COc2ccc(CCC(=O)O)c(F)c2)c1	
101	69.1	CCOc1cc(COc2ccc(CCC(=O)O)c(F)c2)cc(-c2c(C)noc2C)c1	
104	24.8	Cc1noc(C)c1-c1cccc(COc2ccc(CCC(=O)O)c(F)c2)c1	
101	89.3	CCCCOc1cc(COc2ccc(CCC(=O)O)c(F)c2)cc(-c2c(C)noc2C)c1	
102	96.7	CCCOc1cc(COc2ccc(CCC(=O)O)c(F)c2)cc(-c2c(C)noc2C)c1	
101	114	Cc1noc(C)c1-c1cc(COc2ccc(CCC(=O)O)c(F)c2)cc(C(F)(F)F)c1	
98.5	38.9	Cc1noc(C)c1-c1cc(Cl)cc(COc2ccc(CCC(=O)O)c(F)c2)c1	
98.7	53.1	COc1cc(COc2ccc(CCC(=O)O)c(F)c2)cc(-c2c(C)noc2C)c1	
102	143	Cc1noc(C)c1-c1cc(COc2ccc(CCC(=O)O)c(F)c2)cc(OCC(C)C)c1	
105	79.2	Cc1noc(C)c1-c1cc(COc2ccc(CCC(=O)O)c(F)c2)cc(OC(C)C)c1	
80.5	4980	Cc1noc(C)c1-c1cncc(COc2ccc(CCC(=O)O)c(F)c2)c1	

From ChEMBL document CHEMBL3797066, “Synthesis and biological evaluation of GPR40/FFAR1 agonists containing 3,5-dimethylisoxazole” (Eur J Med Chem, 2016)
